Measurements reported in ChEMBL document CHEMBL3392986, “Hydroxamic acids block replication of hepatitis C virus” (J Med Chem, 2015).
The source made the active and inactive calls. The calls are words filed in the database; no cut-off is given here.

How the values were obtained:
[1] = biological target: Histone deacetylase 9 (Homo sapiens) (UniProt Q9UKV0); assay: Inhibition of full length C-terminal His-tagged human HDAC9 (amino acids 604 to 1066 ) expressed in baculovirus expression system assessed as inhibition of fluorophore 7-amino-4-methylcoumarin release by fluorescence assay
Chain of Histone deacetylase 9 (Homo sapiens) (Q9UKV0 whole entry, the tested form may be a part): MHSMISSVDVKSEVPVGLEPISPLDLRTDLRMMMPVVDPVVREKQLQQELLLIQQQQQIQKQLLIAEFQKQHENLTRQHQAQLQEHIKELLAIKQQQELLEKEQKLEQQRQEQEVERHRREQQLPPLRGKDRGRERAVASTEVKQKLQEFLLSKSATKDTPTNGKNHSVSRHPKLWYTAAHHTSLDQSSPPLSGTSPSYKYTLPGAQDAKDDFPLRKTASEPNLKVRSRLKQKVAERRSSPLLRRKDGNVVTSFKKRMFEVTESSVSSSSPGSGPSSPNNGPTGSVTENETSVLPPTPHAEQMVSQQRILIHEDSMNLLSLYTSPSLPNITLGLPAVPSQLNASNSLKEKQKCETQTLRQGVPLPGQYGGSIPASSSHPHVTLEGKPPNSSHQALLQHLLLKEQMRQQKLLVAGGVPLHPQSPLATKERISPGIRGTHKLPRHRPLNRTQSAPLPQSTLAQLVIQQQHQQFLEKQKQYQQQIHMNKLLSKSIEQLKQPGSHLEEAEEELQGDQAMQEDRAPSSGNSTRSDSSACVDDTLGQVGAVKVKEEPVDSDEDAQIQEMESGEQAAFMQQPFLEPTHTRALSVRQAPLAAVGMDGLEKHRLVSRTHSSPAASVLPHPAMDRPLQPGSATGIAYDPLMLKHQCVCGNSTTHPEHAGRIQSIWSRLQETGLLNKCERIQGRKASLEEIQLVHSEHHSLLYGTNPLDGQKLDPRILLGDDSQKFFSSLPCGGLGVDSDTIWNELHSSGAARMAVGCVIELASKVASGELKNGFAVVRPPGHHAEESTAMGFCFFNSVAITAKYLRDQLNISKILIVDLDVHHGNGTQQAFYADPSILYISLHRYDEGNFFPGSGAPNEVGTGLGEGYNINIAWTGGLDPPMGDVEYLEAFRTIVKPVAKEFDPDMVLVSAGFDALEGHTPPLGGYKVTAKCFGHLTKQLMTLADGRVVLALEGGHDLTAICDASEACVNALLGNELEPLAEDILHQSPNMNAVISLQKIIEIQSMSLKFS

[2] = biological target: Disintegrin and metalloproteinase domain-containing protein 17 (Homo sapiens) (UniProt P78536); assay: Inhibition of human recombinant TACE catalytic domain (215 to 671 aa) expressed in Escherichia coli
Chain of Disintegrin and metalloproteinase domain-containing protein 17 (Homo sapiens) (P78536 whole entry, the tested form may be a part): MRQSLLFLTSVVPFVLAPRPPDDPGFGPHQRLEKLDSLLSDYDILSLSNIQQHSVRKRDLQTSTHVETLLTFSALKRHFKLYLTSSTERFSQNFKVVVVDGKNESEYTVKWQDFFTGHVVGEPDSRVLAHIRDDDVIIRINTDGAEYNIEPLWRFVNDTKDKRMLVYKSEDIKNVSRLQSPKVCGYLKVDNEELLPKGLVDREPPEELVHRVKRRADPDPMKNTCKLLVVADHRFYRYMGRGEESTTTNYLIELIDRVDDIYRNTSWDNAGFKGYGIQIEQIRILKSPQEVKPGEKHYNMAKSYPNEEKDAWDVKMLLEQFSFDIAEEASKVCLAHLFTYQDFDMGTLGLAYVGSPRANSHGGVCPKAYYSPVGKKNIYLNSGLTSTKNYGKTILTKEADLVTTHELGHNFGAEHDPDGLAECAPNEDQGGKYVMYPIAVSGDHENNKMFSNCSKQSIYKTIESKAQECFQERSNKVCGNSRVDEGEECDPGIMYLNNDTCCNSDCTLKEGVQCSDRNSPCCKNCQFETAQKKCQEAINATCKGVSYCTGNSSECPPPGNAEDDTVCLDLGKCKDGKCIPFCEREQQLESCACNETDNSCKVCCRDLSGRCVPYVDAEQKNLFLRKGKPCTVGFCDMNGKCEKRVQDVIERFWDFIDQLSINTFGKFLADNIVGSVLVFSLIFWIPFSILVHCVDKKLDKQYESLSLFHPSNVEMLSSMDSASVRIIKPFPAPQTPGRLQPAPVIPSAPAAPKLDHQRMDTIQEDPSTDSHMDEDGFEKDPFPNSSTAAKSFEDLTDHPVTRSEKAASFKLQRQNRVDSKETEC

Hepatitis C virus [3] = assay: Antiviral activity against HCV genotype 1b infected in human Huh7 cells assessed as reduction in viral RNA level at 0.5 uM after 3 days by RT-qPCR; format: functional, Hepacivirus hominis, Huh-7; parameters: scale not given: the % may be the effect or the level left; conditions: in the assay text read “2 uM” for “0.5 uM”
Procedure, shortened: (§1)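 Replicon-bearing Huh7 cells, 6 X 10^3 per well, exposed to compound in DMSO or DMSO alone for three days at 37 °C/5% CO2. Replicon RNA quantified by TaqMan Cells-to-CT RT-qPCR with NS5B primers/probe, using GAPDH in parallel wells as reference. Level relative to DMSO-treated cells calculated as 2-∆∆CT. Triplicate wells.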

Hepatitis C virus [4] = assay: Antiviral activity against HCV genotype 1b infected in human Huh7 cells after 3 days by luciferase reporter gene assay; format: functional, cell-based, Hepacivirus hominis; conditions: Huh-7, 72 h
[5] = biological target: Histone deacetylase 2 (Homo sapiens) (UniProt Q92769); assay: Inhibition of full length C-terminal His-tagged human HDAC2 expressed in baculovirus expression system assessed as inhibition of fluorophore 7-amino-4-methylcoumarin release by fluorescence assay
Chain of Histone deacetylase 2 (Homo sapiens) (Q92769 whole entry): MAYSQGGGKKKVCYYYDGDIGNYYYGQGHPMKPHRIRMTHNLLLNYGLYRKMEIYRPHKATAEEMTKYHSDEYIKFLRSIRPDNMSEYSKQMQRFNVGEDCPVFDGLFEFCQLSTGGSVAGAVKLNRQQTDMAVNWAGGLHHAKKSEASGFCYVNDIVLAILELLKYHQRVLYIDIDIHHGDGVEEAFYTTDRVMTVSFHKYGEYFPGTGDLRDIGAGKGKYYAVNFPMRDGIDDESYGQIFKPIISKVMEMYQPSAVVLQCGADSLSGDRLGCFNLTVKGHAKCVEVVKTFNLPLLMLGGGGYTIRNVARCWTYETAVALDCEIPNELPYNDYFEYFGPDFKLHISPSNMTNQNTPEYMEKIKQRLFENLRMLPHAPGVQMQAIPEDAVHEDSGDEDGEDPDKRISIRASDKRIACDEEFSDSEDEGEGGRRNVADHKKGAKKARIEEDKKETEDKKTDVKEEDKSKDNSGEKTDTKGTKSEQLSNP

[6] = Therapeutic index, ratio of CC50 for human HuH7 cells to EC50 for HCV genotype 1b infected in human Huh7 cells; conditions: HuH7 cells
[7] = biological target: T1, Histone deacetylase 11 (Homo sapiens) (UniProt Q96DB2); assay: Inhibition of N-terminal GST-tagged human HDAC11 expressed in baculovirus expression system assessed as inhibition of fluorophore 7-amino-4-methylcoumarin release by fluorescence assay
T1 sequence (whole entry): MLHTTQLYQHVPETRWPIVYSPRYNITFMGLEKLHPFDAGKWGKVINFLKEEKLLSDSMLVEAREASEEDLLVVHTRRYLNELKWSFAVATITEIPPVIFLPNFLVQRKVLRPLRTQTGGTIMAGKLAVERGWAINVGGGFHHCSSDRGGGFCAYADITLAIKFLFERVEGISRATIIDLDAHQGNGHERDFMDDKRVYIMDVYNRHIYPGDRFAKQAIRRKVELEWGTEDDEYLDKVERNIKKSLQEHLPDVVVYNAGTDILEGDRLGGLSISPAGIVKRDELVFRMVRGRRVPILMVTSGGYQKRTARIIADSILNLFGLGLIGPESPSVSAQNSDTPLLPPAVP

[8] = biological target: Histone deacetylase 1 (Homo sapiens) (UniProt Q13547); assay: Inhibition of full length C-terminal GST-tagged human HDAC1 expressed in baculovirus expression system assessed as inhibition of fluorophore 7-amino-4-methylcoumarin release by fluorescence assay
Chain of Histone deacetylase 1 (Homo sapiens) (Q13547 whole entry): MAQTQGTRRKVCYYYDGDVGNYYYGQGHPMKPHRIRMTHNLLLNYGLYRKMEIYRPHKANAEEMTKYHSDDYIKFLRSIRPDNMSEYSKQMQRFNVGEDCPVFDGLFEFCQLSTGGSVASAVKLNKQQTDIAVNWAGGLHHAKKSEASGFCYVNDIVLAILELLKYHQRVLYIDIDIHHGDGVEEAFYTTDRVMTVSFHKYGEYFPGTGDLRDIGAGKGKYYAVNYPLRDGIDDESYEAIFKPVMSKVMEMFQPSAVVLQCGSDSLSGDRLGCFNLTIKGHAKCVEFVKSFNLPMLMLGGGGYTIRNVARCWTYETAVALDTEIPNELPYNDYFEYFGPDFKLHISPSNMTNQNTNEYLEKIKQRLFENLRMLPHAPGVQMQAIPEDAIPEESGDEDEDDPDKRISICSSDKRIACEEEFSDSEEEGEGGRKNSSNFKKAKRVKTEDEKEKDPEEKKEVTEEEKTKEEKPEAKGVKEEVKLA

[9] = biological target: Histone deacetylase 3 (Homo sapiens) (UniProt O15379); assay: Inhibition of full length C-terminal His-tagged human HDAC3 expressed in baculovirus expression system assessed as inhibition of fluorophore 7-amino-4-methylcoumarin release by fluorescence assay
[10] = biological target: Histone deacetylase 4 (Homo sapiens) (UniProt P56524); assay: Inhibition of N-terminal GST-tagged human HDAC4 (amino acids 627 to 1085) expressed in baculovirus expression system assessed as inhibition of fluorophore 7-amino-4-methylcoumarin release by fluorescence assay
Chain of Histone deacetylase 4 (Homo sapiens) (P56524 whole entry, the tested form may be a part): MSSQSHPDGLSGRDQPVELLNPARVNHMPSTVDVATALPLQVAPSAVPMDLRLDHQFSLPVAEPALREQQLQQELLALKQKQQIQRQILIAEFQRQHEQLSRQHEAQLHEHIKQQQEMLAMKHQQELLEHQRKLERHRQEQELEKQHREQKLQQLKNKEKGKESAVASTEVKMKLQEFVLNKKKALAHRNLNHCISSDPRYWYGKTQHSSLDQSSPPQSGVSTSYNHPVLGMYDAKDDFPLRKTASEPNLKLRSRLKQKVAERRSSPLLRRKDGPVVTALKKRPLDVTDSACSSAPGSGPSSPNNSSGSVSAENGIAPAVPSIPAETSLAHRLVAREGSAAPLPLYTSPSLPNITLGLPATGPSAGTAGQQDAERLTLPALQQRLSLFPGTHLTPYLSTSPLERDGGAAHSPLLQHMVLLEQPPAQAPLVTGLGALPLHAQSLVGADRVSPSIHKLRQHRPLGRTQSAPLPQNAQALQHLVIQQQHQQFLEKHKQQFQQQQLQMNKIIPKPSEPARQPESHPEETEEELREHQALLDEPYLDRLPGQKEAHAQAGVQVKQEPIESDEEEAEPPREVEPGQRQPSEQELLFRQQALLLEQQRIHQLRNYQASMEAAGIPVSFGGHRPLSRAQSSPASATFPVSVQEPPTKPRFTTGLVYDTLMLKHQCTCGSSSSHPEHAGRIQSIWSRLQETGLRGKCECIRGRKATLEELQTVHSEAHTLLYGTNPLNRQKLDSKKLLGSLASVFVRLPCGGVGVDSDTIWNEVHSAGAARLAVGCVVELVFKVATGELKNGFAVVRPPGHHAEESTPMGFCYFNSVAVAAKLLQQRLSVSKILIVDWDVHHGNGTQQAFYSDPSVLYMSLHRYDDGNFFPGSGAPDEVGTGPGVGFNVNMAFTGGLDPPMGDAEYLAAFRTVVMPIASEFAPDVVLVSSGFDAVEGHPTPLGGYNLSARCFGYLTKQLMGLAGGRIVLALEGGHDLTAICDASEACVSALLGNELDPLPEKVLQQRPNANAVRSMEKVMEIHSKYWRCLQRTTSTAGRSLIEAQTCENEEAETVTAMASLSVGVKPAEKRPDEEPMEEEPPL

[11] = Cytotoxicity against human HuH7 cells assessed as inhibition of cell viability after 3 days by CellTiter 96 assay
[12] = biological target: Histone deacetylase 5 (Homo sapiens) (UniProt Q9UQL6); assay: Inhibition of full length N-terminal GST-tagged human HDAC5 expressed in baculovirus expression system assessed as inhibition of fluorophore 7-amino-4-methylcoumarin release by fluorescence assay
Chain of Histone deacetylase 5 (Homo sapiens) (Q9UQL6 whole entry): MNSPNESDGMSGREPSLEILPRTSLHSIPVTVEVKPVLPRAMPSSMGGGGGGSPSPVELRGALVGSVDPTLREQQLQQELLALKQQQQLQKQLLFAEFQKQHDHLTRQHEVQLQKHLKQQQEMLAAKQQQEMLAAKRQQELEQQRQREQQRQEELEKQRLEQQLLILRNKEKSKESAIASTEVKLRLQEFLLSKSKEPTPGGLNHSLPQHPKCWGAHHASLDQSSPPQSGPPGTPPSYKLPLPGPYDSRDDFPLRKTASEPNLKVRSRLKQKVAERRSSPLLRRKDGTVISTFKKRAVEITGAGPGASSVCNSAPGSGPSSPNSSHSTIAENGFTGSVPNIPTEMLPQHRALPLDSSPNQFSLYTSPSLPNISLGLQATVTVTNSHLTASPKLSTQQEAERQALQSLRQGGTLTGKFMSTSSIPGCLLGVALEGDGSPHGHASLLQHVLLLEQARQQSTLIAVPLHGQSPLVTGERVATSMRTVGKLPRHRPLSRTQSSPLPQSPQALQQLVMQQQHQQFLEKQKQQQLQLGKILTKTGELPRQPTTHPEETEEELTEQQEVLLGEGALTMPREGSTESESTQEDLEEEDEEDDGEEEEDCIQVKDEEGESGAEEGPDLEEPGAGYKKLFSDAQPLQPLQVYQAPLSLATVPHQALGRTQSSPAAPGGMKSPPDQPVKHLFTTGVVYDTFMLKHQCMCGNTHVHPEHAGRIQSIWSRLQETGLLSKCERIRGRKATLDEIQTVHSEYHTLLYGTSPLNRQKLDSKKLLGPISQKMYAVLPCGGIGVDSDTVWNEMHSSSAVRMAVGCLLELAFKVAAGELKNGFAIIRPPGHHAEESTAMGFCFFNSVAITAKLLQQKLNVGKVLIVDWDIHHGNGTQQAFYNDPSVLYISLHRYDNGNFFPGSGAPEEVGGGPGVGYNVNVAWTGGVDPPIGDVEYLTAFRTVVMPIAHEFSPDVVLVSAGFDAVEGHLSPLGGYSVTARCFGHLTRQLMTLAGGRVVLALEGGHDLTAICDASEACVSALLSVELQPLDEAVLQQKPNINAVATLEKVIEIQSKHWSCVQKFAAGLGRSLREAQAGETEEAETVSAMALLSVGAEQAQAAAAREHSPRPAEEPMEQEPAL

Hepatitis C virus [13] = assay: Antiviral activity against HCV genotype 1b infected in human Huh7 cells assessed as reduction in viral RNA level at 2 uM after 3 days by RT-qPCR; format: functional, Hepacivirus hominis, Huh-7; parameters: scale not given: the % may be the effect or the level left; procedure, shortened: as §1
[14] = biological target: T2, Polyamine deacetylase HDAC10 (Homo sapiens) (UniProt Q969S8); assay: Inhibition of full length N-terminal GST-tagged human HDAC10 (amino acids 1 to 631 ) expressed in baculovirus expression system assessed as inhibition of fluorophore 7-amino-4-methylcoumarin release by fluorescence assay
T2 sequence (whole entry): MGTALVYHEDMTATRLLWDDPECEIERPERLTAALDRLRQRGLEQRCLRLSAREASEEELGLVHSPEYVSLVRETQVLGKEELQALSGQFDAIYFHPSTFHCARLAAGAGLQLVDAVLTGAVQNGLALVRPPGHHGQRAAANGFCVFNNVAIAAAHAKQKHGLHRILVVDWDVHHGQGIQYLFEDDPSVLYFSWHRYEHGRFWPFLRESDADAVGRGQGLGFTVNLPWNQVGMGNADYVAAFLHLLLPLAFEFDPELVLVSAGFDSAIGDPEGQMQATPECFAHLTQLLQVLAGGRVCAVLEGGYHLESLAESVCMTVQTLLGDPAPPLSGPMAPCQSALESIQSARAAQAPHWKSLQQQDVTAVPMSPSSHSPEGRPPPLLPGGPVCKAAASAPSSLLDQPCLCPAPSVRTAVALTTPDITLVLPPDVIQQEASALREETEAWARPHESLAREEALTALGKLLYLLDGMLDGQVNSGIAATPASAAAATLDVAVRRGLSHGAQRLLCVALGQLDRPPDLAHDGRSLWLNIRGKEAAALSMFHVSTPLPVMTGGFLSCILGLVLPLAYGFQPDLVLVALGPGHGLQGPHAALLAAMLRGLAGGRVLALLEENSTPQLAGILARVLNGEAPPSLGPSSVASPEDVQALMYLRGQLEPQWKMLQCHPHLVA

[15] = biological target: T3, Histone deacetylase 8 (Homo sapiens) (UniProt Q9BY41); assay: Inhibition of full length human HDAC8 expressed in Escherichia coli assessed as inhibition of fluorophore 7-amino-4-methylcoumarin release by fluorescence assay
T3 sequence (whole entry): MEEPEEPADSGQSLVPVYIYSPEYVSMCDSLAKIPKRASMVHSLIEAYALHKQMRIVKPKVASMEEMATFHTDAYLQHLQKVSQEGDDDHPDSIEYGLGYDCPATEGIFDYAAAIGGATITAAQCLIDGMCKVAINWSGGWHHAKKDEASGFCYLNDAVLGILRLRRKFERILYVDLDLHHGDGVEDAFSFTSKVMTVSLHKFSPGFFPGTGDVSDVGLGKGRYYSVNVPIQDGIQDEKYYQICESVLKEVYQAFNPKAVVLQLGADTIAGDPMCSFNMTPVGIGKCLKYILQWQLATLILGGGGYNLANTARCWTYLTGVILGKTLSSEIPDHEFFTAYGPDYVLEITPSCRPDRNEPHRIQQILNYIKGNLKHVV

Hepacivirus hominis = assay: Inhibition of HCV NS5B RNA dependent RNA polymerase
[16] = biological target: Hepatitis C virus serine protease, NS3/NS4A (Hepatitis C virus) (UniProt D2K2A8+A3EZI9); assay: Inhibition of HCV NS3/4A protease; conditions: Hepacivirus hominis

inhibition [1]: inactive
inhibition [2]: inactive
EC50 (Hepatitis C virus [4]): 0.61 µM
inhibition [5]: inactive
inhibition [7]: inactive
inhibition [8]: inactive
inhibition [9]: inactive
inhibition [10]: inactive
inhibition [12]: inactive
inhibition [14]: inactive
inhibition [15]: Active
inhibition (Hepacivirus hominis): inactive
inhibition [16]: inactive
Compound: O=C(NO)c1sc2ccccc2c1S(=O)(=O)c1ccccc1
Activity (Hepatitis C virus [3]): 75%
selectivity ratio [6]: 93
CC50 at 72 h [11]: 57 µM
Activity (Hepatitis C virus [13]): 75%
